# An excerpt weighted towards active compounds, which were near 1.1% of everything screened.
# aDG glyco act – activators of alpha-DG glycosylation, primary screen, uHTS, Pro5-aDG cells, AlphaScreen | alpha-DG glycosylation AlphaScreen (IIH6); 0% Pro5, 100% B10-LARGE cell signal | activation, % at 10 µM | 360,000 compounds, 0.22% hits;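 active = activation of at least 8% versus controls, or a plate z-score of at least 8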;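 note: Pro5 are CHO cells carrying HIG-tagged alpha-DG that lacks glycosylation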
# GRK2 aptamer HTS – compounds blocking aptamer binding on GRK2 – biochemical, human GRK2, bead flow cytometry, HTS, primary screen; Beta-adrenergic receptor kinase 1 (Homo sapiens), P25098; FAM-aptamer displacement from GRK2; inhibition of aptamer binding, % at 10 µM; 330,000 compounds, 0.59% hits; AID 488847, 2010;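 active = inhibition of aptamer binding above 40%, roughly 3 SD of noise, on plates passing a quality check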;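 note: median bead fluorescence of bound FAM aptamer so fluorescent compounds give negative values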
# CaV13 ICDI inh – Primary screen for inhibitors of IQ motif and Ca2+-dependent inactivation inhibitor domain binding in CACNA1D, Förster resonance energy transfer in living cells, …; 340,000 compounds, 0.098% hits; HEK cells, CFP/YFP FRET ICDI-IQ, plate reader, 10 min; percent FRET-ratio fall versus neutral wells; inhibition, % at 12.3 µM; AID 743397;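 active = mean replicate inhibition of at least 30% and at least 1% of replicates passing that level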
# procasp7 counter – procaspase-7 activators, primary screen, counter-screen for procaspase-3 activator project, biochemical, absorbance, HTS, human; Caspase-7 (Homo sapiens), P55210; recombinant procaspase-7, Ac-DEVD-pNA absorbance 405 nm; D23A/D198A/D206A triple mutant, cannot self-cleave; scale: DMSO 0, 5 µM enzyme 100; activation, % at 8.5 µM; 330,000 compounds, 0.093% hits; AID 463210, 2010;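 active = percent activation above the screen-wide mean plus 3 SD, cut at about 25% in these data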
# Target sequence (P55210 whole entry D23A/D198A/D206A): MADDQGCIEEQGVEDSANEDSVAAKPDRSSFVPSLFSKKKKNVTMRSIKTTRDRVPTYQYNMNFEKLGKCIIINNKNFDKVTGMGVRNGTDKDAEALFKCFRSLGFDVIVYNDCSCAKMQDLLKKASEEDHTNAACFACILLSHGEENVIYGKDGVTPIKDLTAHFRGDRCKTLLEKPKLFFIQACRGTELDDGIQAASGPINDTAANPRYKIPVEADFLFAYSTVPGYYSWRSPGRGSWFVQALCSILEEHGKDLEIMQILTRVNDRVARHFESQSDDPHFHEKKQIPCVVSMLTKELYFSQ
#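 Assay system – Uncleavable procaspase-7 mutant enzyme · Quantity – 2 µM procaspase-7 mutant as dispensed · Times – 1 h preincubation, 2 h reaction · Dosing – single nominal 8.5 µM compound dose, 0.8% DMSO final · Buffer or medium – Zinc-free 50 mM HEPES buffer, pH 7.4, with NaCl and Triton X-100 · Detection – Epi-absorbance of released pNA at 405 nm, two timepoints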
# proCasp3 act – activators of human procaspase-3 D3A mutant, primary screen, biochemical, absorbance, PC-3 D3A mutant, single concentration. recombinant procaspase-3 D3A, Ac-DEVD-pNA absorbance 405 nm. activation, % at 8.5 µM. 330,000 compounds, 0.11% hits;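 active = activation above the mean of all tested compounds plus 3 SD, cut at about 21% in these data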
# Target sequence (P42574 whole entry D9A/D28A/D175A): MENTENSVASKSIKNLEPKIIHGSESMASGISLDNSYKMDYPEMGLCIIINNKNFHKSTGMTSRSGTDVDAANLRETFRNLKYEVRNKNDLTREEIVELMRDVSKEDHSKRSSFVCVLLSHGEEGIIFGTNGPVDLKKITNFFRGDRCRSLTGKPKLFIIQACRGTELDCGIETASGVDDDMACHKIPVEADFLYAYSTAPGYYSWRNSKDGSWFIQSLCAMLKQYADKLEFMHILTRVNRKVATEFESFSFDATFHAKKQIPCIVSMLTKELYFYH
#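 Assay system – Procaspase-3 D3A mutant · Benchmarks – DMSO low control, extra-enzyme high control · Technique – 405 nm absorbance of p-nitroaniline, reads at 0 and 120 min · Doses – 8.5 µM nominal · Measure – % activation between DMSO and enzyme-spiked controls · Also added – Ac-DEVD-pNA chromogenic peptide substrate · Schedule – 1 h compound preincubation, 2 h substrate hydrolysis at 25 °C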
# T cell modulator – modulators of CD8 T cell-vesicle binding, primary screen, mouse 2C CD8+ T cells, flow cytometry; response (vesicle binding), % at 7 µM; 330,000 compounds, 0.068% hits; AID 2052, 2009; 2C CD8+ T cell-vesicle binding; active compounds read low;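 active = response, share of CD8 T cells binding vesicles, and their 90th percentile fluorescence all below set limits, cut at about 80% in these data, passing the limit was not always enough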;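 note: values below 100% mean blocked vesicle binding to the CD8+ T cells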
#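 Benchmarks: naked versus QL9-loaded vesicles / Assay system: purified 2C TCR transgenic mouse naive CD8+ T cells / Technique: high-throughput flow cytometry with anti-B7-1 and anti-CD8 staining / Timing: Cell–vesicle co-incubation 1.5 h at 37 °C, staining 20 min on ice / Read-out: percent CD8+ FL2 mean versus row control / Probe or stimulus: QL9-loaded Drosophila micro-vesicles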
# A number is an active result; – = inactive; · = not tested or not shown; + = active, no number.
SMILES,aDG glyco act,GRK2 aptamer HTS,CaV13 ICDI inh,procasp7 counter,proCasp3 act,T cell modulator
Cn1cc(CNC(=O)COc2ccc(Cl)cc2Cl)cn1,–,–,–,–,–,–
COc1ccccc1C(=O)NC(=O)CSc1nnc(C)s1,–,–,–,–,–,–
CC[C@]12c3[nH]c4cc(CCC(=O)N(C)C)ccc4c3CCN1C(=O)[C@@H](CC(=O)NCCC1=CCCCC1)C[C@@H]2C(=O)N1CCN(C(=O)c2ccco2)CC1,–,43.0,–,–,–,·
CC[C@]12c3[nH]c4cc(CCC(=O)N(C)C)ccc4c3CCN1C(=O)[C@@H](CC(=O)NCc1ccco1)C[C@@H]2C(=O)N1CCN(C(=O)C2CC2)CC1,–,45.0,–,–,–,·
CSc1ccc(Cn2c(C)c(C(=O)NCCC#N)sc2=O)cc1,–,·,34.0,·,·,·
Cn1cc(C(c2ccccc2OCC(=O)O)c2cn(C)c3ccccc23)c2ccccc21,–,–,45,–,–,–
CCCCOCC1CN(CCCC)S(=O)(=O)c2c(cccc2Sc2ccc(SC)cc2)O1 (stereo not drawn),·,·,–,·,·,·
NC(=O)CSc1nnc2sc3ccccc3n12,–,–,–,–,–,79
CCCOc1ccc(C(=O)OCC(=O)NCCc2ccc(OCC)c(OCC)c2)cc1OC,–,–,·,–,–,–
Cc1c(C(=O)NCc2cccc(C(F)(F)F)c2)sc(=O)n1Cc1ccc(C(=O)N(C)C)cc1,–,·,47.1,·,·,·
NS(=O)(=O)c1ccc(N2N=C(c3ccc(Br)cc3)CC2c2ccc(F)cc2)cc1 (stereo not drawn),–,–,·,–,–,–
COc1ccc(N2CCN(c3ncnc4c3[nH]c3ccccc34)CC2)cc1,6.2,–,·,–,–,–
Cc1cc(C)nc(SCC(=O)Nc2ccc(S(=O)(=O)Nc3onc(C)c3C)cc2)n1,–,–,80.0,–,–,–
COCCn1c(=O)[nH]c2cc(C(=O)Nc3cc(OC)c(OC)c(OC)c3)ccc2c1=O,–,–,–,–,–,–
COc1ccc(CNS(=O)(=O)CCNCCc2ccccc2)cc1,–,·,–,·,·,·
CCOC(=O)c1ccc(NC(=O)c2cccc3c2C(=O)N(CC2CCCO2)C3)cc1 (stereo not drawn),–,–,–,–,–,–
O=C(N/N=C/c1ccc(Br)cc1)c1cc[n+](Cc2ccccc2)cc1,–,–,–,–,–,–
Cc1ccc2nc3c(cc(C(N)=S)c(=N)n3CCCOC(C)C)c(=O)n2c1,–,–,34.0,–,–,–
O=C(Nc1ccc(S(=O)(=O)NC2=NCCCCC2)cc1)c1ccc([N+](=O)[O-])s1,8.4,–,–,–,–,–
O=C(NCc1cc(C(F)(F)F)ccc1Cl)c1cccc2c1C(=O)c1ccc(-c3ccc(OC(F)(F)F)cc3)cc1S2(=O)=O,·,–,·,–,–,–
Cc1c(C(=O)NCc2ccc3c(c2)OCCO3)sc(=O)n1Cc1ccccc1F,–,·,73.3,·,·,·
Cn1c(CC(=O)Nc2ccc(Cl)cc2)nnc1SCC(=O)N1CCOCC1,–,–,–,–,–,–
CC(=O)OC[C@]12CC[C@H]3[C@@](C)(CC[C@H]4C(C)(C)CCC[C@]34C)[C@@H]1C[C@@H](C1=CC(=O)O[C@@H]1OC(C)=O)O2,·,–,·,–,–,0.0
CC(OC(=O)c1nc(Cl)ccc1Cl)C(=O)Nc1ccccc1F (stereo not drawn),–,–,–,–,–,–
O=C(N/N=C/c1ccc([N+](=O)[O-])o1)c1cc2ccccc2o1,3.6,–,–,–,–,–
SMILES,aDG glyco act,GRK2 aptamer HTS,CaV13 ICDI inh,procasp7 counter,proCasp3 act,T cell modulator
CC(C)N1CCN(c2ccc(OC[C@H]3CO[C@](Cn4cncn4)(c4ccc(Cl)cc4Cl)O3)cc2)CC1,–,–,–,–,–,–
CC(C)(C)NCC(O)COc1ccccc1C(=O)CCc1ccccc1 (stereo not drawn),2.5,–,–,–,–,–
Fc1ccc(-c2nc3ccccn3c2NCc2ccc3c(c2)OCO3)cc1,–,–,49,–,–,–
CC(=O)Nc1ccc(OC(=O)c2cc3cc(Br)cc(Br)c3oc2=O)cc1,·,95.0,–,–,–,–
COc1cccc(CNC(=O)[C@H]2CCCN2C(=O)[C@H]2CCCN2C(=O)c2ccc(F)cc2F)c1,·,·,–,·,·,·
CC(/C=C/C=C/c1ccccc1)=N/NC(=O)CNc1ccccc1C,–,55.0,–,–,–,–
O=C(CCc1c[nH]c2ccccc12)OCC(=O)c1ccccc1,–,·,36.3,·,·,·
O=C(NC1=NCCS1)C1CCN(S(=O)(=O)c2ccc(Cl)cc2)CC1,–,–,–,–,–,–
O=C(NCc1cc(C(F)(F)F)ccc1Cl)c1cccc2c1C(=O)c1ccc(Cl)cc1S2(=O)=O,·,–,36,–,–,–
Clc1ccccc1CSc1nnc([C@@H]2CCCN2)o1,–,–,–,–,–,–
Cn1c(N2CCN(C(=O)Nc3ccc(F)cc3)CC2)nc2ccccc21,–,–,–,–,–,–
C=CCC1(CC=C)CCCN1C(=O)C1CCC(=O)N(CCc2ccccc2)C1 (stereo not drawn),–,–,·,–,–,65.7
Cc1ccccc1NC(=O)Cc1nc(COC(=O)c2cc([N+](=O)[O-])ccc2N)cs1,–,55.0,–,–,–,–
O=[N+]([O-])c1ccc(N2CCN(Cc3ccccc3)CC2)nc1,–,–,–,–,–,–
Cc1cc(C)nc(SCc2nnc(SCC(=O)Nc3nc(-c4ccccc4)cs3)n2C)n1,–,–,–,–,–,–
Cc1noc(C)c1COC(=O)c1ccc(N(C)C)cc1,–,–,–,–,–,–
CS(=O)(=O)N(CC(=O)N1CCN(c2ccccc2F)CC1)C1CCCCC1,–,–,–,–,–,–
O=C(NCC1CC1)c1ccc2sc([C@@H]3O[C@H](CO)[C@H](O)[C@H](O)[C@H]3O)nc2c1,–,·,–,·,·,·
CN(C)S(=O)(=O)c1ccc(C(=O)NCCc2ccco2)cc1,–,–,–,–,–,66.5
CC(=O)Nc1ccc(NC(=O)C(C)Sc2nnc(C3CC3)n2-c2ccccc2)cc1 (stereo not drawn),–,–,–,–,–,–
Nc1nc2c(-c3ccc([N+](=O)[O-])cc3)nnn2c2ccccc12,·,·,–,·,·,·

# Screening results (PubChem BioAssay)
